In brackets after ≈: the same amount, converted by molar mass.
Legend:
Assay type in all cases: functional
[1] = test system: Trichophyton mentagrophytes; assay: Antifungal activity against Trichophyton mentagrophytes var. interdigitale CPCM 06.99
How it was run: (§1)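 Bioautographic assay, with the minimal inhibitory concentration (MIC) estimated from it.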

Cryptococcus neoformans = assay: Antifungal activity against Cryptococcus neoformans H99; how it was run: as §1
Aspergillus fumigatus = assay: Antifungal activity against Aspergillus fumigatus 04-486; how it was run: as §1
Candida albicans = assay: Antifungal activity against Candida albicans ATCC 10231
How it was run: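 Bioautographic assay against Candida albicans CIP 4872 (also listed as ATCC 10231 and NIH 3147), with the minimal inhibitory concentration (MIC) estimated.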

Saccharomyces cerevisiae = assay: Antifungal activity against Saccharomyces cerevisiae ATCC 26.01; how it was run: as §1

SMILES	MIC [1] [µM]	MIC (Cryptococcus neoformans; var grubii H99, read-out: MIC) [µM]	MIC (Aspergillus fumigatus) [µM]	MIC (Candida albicans; read-out: MIC) [µM]	MIC (Saccharomyces cerevisiae; read-out: MIC) [µM]	MIC (Cryptococcus neoformans; var grubii H99) [µM]	MIC (Candida albicans) [µM]	MIC (Saccharomyces cerevisiae) [µM]
COc1cc2nccc3c4ccccc4n(c1=O)c23 [5-METHOXYCANTHINONE]	6.3 (≈ 1.58 µg/mL)	50 (≈ 12.5 µg/mL)	50 (≈ 12.5 µg/mL)	> 200	50 (≈ 12.5 µg/mL)			
COc1c2c(c3ccc(=O)oc3c1/C=C\C(C)(C)O)OC(C)(C)C=C2		> 200	> 200	146 (≈ 50 µg/mL)	> 200			
Cc1cc2c3ccccc3n3c(=O)ccc(n1)c23						> 200	> 200	> 200
O=c1ccc2c3c(cc[n+]2[O-])c2ccccc2n13	> 200	> 200	> 200	> 200	53 (≈ 12.5 µg/mL)			
Nc1cc(=O)n2c3ccccc3c3ccnc1c32	106 (≈ 24.9 µg/mL)	106 (≈ 24.9 µg/mL)	> 200	53.2 (≈ 12.5 µg/mL)	53.2 (≈ 12.5 µg/mL)			
O=c1ccc2c3c(cc[n+]2CCBr)c2ccccc2n13	> 200	> 200	> 200	> 200	7.7			
COc1ccc2c(c1)c1ccnc3ccc(=O)n2c31	> 200	200 (≈ 50.1 µg/mL)	> 200	100 (≈ 25 µg/mL)	50 (≈ 12.5 µg/mL)			
CC(=O)N1CCN(c2ccc(OCC3COC(Cn4ccnc4)(c4ccc(Cl)cc4Cl)O3)cc2)CC1 (centres undefined) [KETOCONAZOLE]	23.5 (≈ 12.5 µg/mL)	5.9 (≈ 3.14 µg/mL)	94.2 (≈ 50.1 µg/mL)	2.9 (≈ 1.54 µg/mL)	5.9 (≈ 3.14 µg/mL)			
CCCC[n+]1ccc2c3ccccc3n3c(=O)ccc1c23	> 200	> 200	> 200	124	124			
O=c1ccc2nccc3c4ccc(F)cc4n1c23						13.1 (≈ 3.12 µg/mL)	13.1 (≈ 3.12 µg/mL)	13.1 (≈ 3.12 µg/mL)
COc1c2c(c3ccc(=O)oc3c1/C=C/C(C)(C)O)OC(C)(C)C=C2 [AVICENNOL]		> 200	> 200	146 (≈ 50 µg/mL)	> 200			
O=c1ccc2nccc3c4ccccc4n1c23 [CANTHIN-6-ONE]	7.1 (≈ 1.56 µg/mL)	14.2 (≈ 3.13 µg/mL)	14.2 (≈ 3.13 µg/mL)	56.8 (≈ 12.5 µg/mL)	14.2 (≈ 3.13 µg/mL)			

From ChEMBL document CHEMBL1158823, “Extraction, hemisynthesis, and synthesis of canthin-6-one analogues. Evaluation of their antifungal activities” (2005)
